Assay results as given in ChEMBL document CHEMBL2434858, “Synthesis and allosteric modulation of the dopamine receptor by peptide analogs of L-prolyl-L-leucyl-glycinamide (PLG) modified in the L-proline or L-proline and L-leucine scaffolds” (Eur J Med Chem, 2013).
Calls of active or inactive are those of the source. The calls are words filed in the database; no cut-off is given here. Residues, ends and D or L forms follow the SMILES beside them.

What was measured:
[1] = target: D(2) dopamine receptor (Homo sapiens) (UniProt P14416); experiment: Positive allosteric modulation of human dopamine D2S receptor expressed in CHO cell membranes assessed as stimulation of [3H]-NPA binding at 1 to 10 uM after 60 mins by beta scintillation counting analysis
Procedure, shortened: (§1)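 Membranes from confluent CHO cells stably expressing human D2S, homogenized and spun at 48,400 g. Membranes were incubated with 0.25 nM [3H]NPA plus compound (eight concentrations) for 60 min at 25 °C in 50 mM Tris-HCl pH 7.4, 120 mM NaCl, 5 mM KCl, 4 mM MgCl2, 1 mM EDTA. Nonspecific binding was defined with (+)-butaclamol. Samples were filtered through PEI-treated filters. Result is % increase of specific binding over compound-free control; duplicates, three experiments, ANOVA.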

[2] = target: D(2) dopamine receptor (Homo sapiens) (UniProt P14416); experiment: Positive allosteric modulation of human dopamine D2S receptor expressed in CHO cell membranes assessed as stimulation of [3H]-NPA binding at 10^-12 to 10^-9 M after 60 mins by beta scintillation counting analysis; procedure, shortened: as §1
[3] = target: D(2) dopamine receptor (Homo sapiens) (UniProt P14416); experiment: Positive allosteric modulation of human dopamine D2S receptor expressed in CHO cell membranes assessed as stimulation of [3H]-NPA binding at 10^-8 to 10^-4 M after 60 mins by beta scintillation counting analysis; procedure, shortened: as §1

Sequence of D(2) dopamine receptor (Homo sapiens) (P14416 whole entry): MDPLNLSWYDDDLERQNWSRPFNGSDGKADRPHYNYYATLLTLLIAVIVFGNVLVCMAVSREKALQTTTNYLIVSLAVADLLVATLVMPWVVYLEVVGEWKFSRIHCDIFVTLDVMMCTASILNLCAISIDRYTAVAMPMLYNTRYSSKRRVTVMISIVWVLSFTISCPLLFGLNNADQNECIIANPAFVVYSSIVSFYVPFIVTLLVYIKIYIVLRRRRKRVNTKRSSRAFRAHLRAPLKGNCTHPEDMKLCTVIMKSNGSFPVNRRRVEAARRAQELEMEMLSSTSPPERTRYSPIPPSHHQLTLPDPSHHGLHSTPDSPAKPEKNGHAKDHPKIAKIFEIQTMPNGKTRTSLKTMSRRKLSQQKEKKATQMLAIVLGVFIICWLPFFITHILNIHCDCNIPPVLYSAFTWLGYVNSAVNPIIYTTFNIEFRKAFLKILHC

Row | Activity [1] | Activity [2] | Activity [3] | SMILES
1 | Active | – | – | COC(=O)CNC(=O)[C@@H](NC(=O)[C@H]1N[C@H](CN=[N+]=[N-])C[C@@H]1CN=[N+]=[N-])C(C)C
2 | Active | – | – | COC(=O)CNC(=O)[C@@H](NC(=O)[C@@H]1N[C@@H](CN=[N+]=[N-])C[C@H]1CN=[N+]=[N-])C(C)C
3 | Active | – | – | CC(C)[C@H](NC(=O)[C@@H]1N[C@@H](CN=[N+]=[N-])C[C@H]1CN=[N+]=[N-])C(=O)NCC(=O)O
4 | – | Active | inactive | CC(C)[C@H](NC(=O)[C@H]1N[C@H](CN=[N+]=[N-])C[C@@H]1CN=[N+]=[N-])C(=O)NCC(=O)O
5 | Active | – | – | CC(C)[C@H](NC(=O)[C@@H]1N[C@@H](CN=[N+]=[N-])C[C@H]1CN=[N+]=[N-])C(=O)NCC(N)=O
6 | – | Active | inactive | CC(C)[C@H](NC(=O)[C@H]1N[C@H](CN=[N+]=[N-])C[C@@H]1CN=[N+]=[N-])C(=O)NCC(N)=O

More lines, now with the values behind:

Row | SMILES | Activity [1] | Activity [2] | Activity [3]
7 | COC(=O)CNC(=O)[C@H](CC(C)C)NC(=O)[C@H]1N[C@H](CN=[N+]=[N-])C[C@@H]1CN=[N+]=[N-] | Active | – | –
8 | CC(C)C[C@H](NC(=O)[C@@H]1N[C@@H](CN=[N+]=[N-])C[C@H]1CN=[N+]=[N-])C(=O)NCC(=O)O | Active | – | –
9 | CC(C)C[C@H](NC(=O)[C@@H]1N[C@@H](CN=[N+]=[N-])C[C@H]1CN=[N+]=[N-])C(=O)NCC(N)=O | Active | – | –
10 | CC(C)C[C@H](NC(=O)[C@@H]1CCCN1)C(=O)NCC(N)=O (H-Pro-Leu-Gly-NH2) | – | Active | inactive
11 | CC(C)C[C@H](NC(=O)[C@H]1N[C@H](CN=[N+]=[N-])C[C@@H]1CN=[N+]=[N-])C(=O)NCC(N)=O | Active | – | –
12 | COC(=O)CNC(=O)[C@H](CC(C)C)NC(=O)[C@@H]1N[C@@H](CN=[N+]=[N-])C[C@H]1CN=[N+]=[N-] | Active | – | –
